Here are results for three molecules from PMC3832139 (Cancer chemotherapy and pharmacology, 2013).

pIC50: −log10 of the molar value. Read-outs that look alike come from different tables or passages of the source.

For one data set, the system named is HIF-1α in MM.1R cells. Briefly: Hypoxic HIF-1α stabilization, Western blot. The following applies: 1% oxygen, 4 hours. It counts as cell-based, human.
A further data set has as its system MM.1S and MM.1R cells. Kind of data set: Western blot of signaling pathways. It counts as cell-based, human. The following applies: for phospho-p70 S6 kinase: MM.1R cells, data not shown; for phosphorylation of AKT, MDM2, and ERK: MM.1S and MM.1R cells, 10 μM.
In data set [1] the test system is MM.1R cells. Briefly: MTT cytotoxicity assay. It counts as cell-based, human.
For data set [2], the system named is MM.1S cells. Kind of data set: Cleaved caspase-3 immunocytochemistry. In kind it is cell-based, human. The following applies: for cells positive for cleaved caspase-3: one hour, non-treated 5.9%.
The test system of data set [3] is MM.1R cells. Briefly: Cleaved caspase-3 immunocytochemistry. In kind it is cell-based, human.
Data set [4] concerns MM.1R xenografts. Kind of data set: Immunohistochemistry of MM.1R tumors. In kind it is in vivo, mouse. The following applies: 50 mg/kg s.c. 3 times weekly. The procedure, abridged:
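Mice bearing s.c. MM.1R flank xenografts (randomized at 100–125 mm³) got test compound 50 mg/kg s.c. or acidified sterile water vehicle, 3 times weekly for 3 weeks. Frozen 4 μm tumor sections were stained with rat anti-mouse CD31; paraffin 5 μm sections were stained overnight with anti-PCNA (PC10). HRP streptavidin-biotin, hematoxylin counterstain, mouse IgG negative control. PCNA labeling index: % positive nuclei over 500 cells, ten 40x fields; SD, n=8.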

For data set [5], the system named is HIF-1α in RPMI 8226 cells. Briefly: Hypoxic HIF-1α stabilization, Western blot. In kind it is cell-based, human. The following applies: RPMI 8226, 1% oxygen, 4 hours, 20 and 40 μM.
For data set [6], the system named is MM.1R xenografts. In kind it is in vivo, mouse.
For data set [7] the following is noted: human, in vivo.
The conditions of data set [8]: relapsed or refractory MM patients, Phase I.
Data set [9] concerns MM.1S cells. Briefly: MTT cytotoxicity assay. The following applies: read-out: IC50 (cytotoxicity, MTT).
For data set [10] the following is noted: cited from earlier work.
The subject of a further data set is p110β. The following applies: cited from earlier work.
Data set [11] deals with phospho-AKT in CD138+ MM cells. Kind of data set: Phospho-AKT flow cytometry of patient bone marrow CD138+ MM cells. In kind it is in vivo, human. The following applies: patient 002 CD138+ cells before dosing, 10 μM ex vivo, 30 minutes.
A further data set relates to p110γ. The following applies: cited from earlier work.
For a further data set, the system named is p110δ. The following applies: cited from earlier work.
A short description of data set [12]: Prodrug cleavage and preclinical pharmacokinetics. In kind it is in vitro ADME.
A further data set deals with RPMI 8226 cells. Kind of data set: MTT cytotoxicity assay. It counts as cell-based. The following applies: Homo sapiens, RPMI-8226, 48 h, read-out: IC50 (cytotoxicity, MTT).
A short description of data set [13]: Pharmacokinetics in MM patients, Phase I study of SF1126. The following applies: MM patients given SF1126 infusion, dose levels 90–570 mg/m^2.

Consider `N=C(N)NCCC[C@H](NC(=O)CCC(=O)OC[N+]1(c2cc(=O)c3cccc(-c4ccccc4)c3o2)CCOCC1)C(=O)NCC(=O)N[C@@H](CC(=O)O)C(=O)N[C@@H](CO)C(=O)[O-]` [SF1126], for which the “HIF-1α accumulation under hypoxic conditions” value with HIF-1α in MM.1R cells is reported as “blocked”. Moreover, in the data set with MM.1S and MM.1R cells, the expression of survivin result is listed as “not affected”; the “phospho-p70 S6 kinase” value is recorded as “decreased”; the “phosphorylation of AKT, MDM2, and ERK” value is recorded as “significantly decreased”. Moreover, the pIC50 with MM.1R cells [1] (read-out: IC50 (cytotoxicity, MTT), 48 hours, sigmoidal dose-response fit) was 4.93. In the data set with MM.1S cells [2] (5 μM), the “increase in cleaved caspase-3 over non-treated cells” value was 1.4 fold and the “cells positive for cleaved caspase-3” value worked out at 8.3%. Moreover, in the data set with MM.1S cells [2] (50 μM), the “increase in cleaved caspase-3 over non-treated cells” value came out at 1.9 fold and the “cells positive for cleaved caspase-3” value turned out to be 11.4%. In addition, the “increase in caspase 3 cleavage” value in the data set on MM.1R cells [3] (5 μM) is recorded as 3 fold. The “increase in caspase 3 cleavage” value in the data set with MM.1R cells [3] (50 μM) is given as 2.7 fold. Moreover, the “PCNA-positive proliferating cells (labeling index)” value with MM.1R xenografts [4] (controls 25%, n=8, p<0.02) amounted to 7%. Moreover, the CD31 microvessel density entry with MM.1R xenografts [4] (n=8, p<0.007) is recorded as “striking decrease”. For the same molecule, the “HIF-1α expression under hypoxic conditions” value in data set [5] is listed as “abrogated”. Further, the “mean tumor volume relative to controls (fold less)” value in the data set with MM.1R xenografts [6] (50 mg/kg s.c. 3 times weekly for 3 weeks, by 34 days) is listed as “approximately eightfold”. Besides, the “untoward effects in mice” value in the data set with MM.1R xenografts [6] (mouse, in vivo) is “No untoward effects”. For the same molecule, the “clearance of SF1126” value in data set [7] is “rapidly cleared post-infusion”. For the same molecule, the “effect on disease progression” value in data set [8] is “did not appear to modify disease progression”. Moreover, in the data set on MM.1S cells [9] (MM.1S, 48 hours, sigmoidal dose-response fit), the pIC50 was 5.05.

Consider RADS [SF1326], for which the “rate of cleavage to SF1101” value in data set [10] is “same rate as SF1126”.

As to `O=c1cc(N2CCOCC2)oc2c(-c3ccccc3)cccc12` [LY294002], the solubility entry in “Solubility” is listed as “only soluble in 100% DMSO”. In addition, the pIC50 was […] in the data set on p110β; […] in the data set with p110γ; 5.04 with MM.1R cells [1] (Homo sapiens, 48 h, read-out: IC50 (cytotoxicity, MTT)); […] in the data set on p110δ; […] in the data set on RPMI 8226 cells; 5.14 with MM.1S cells [9] (Homo sapiens, MM1.S, 48 h). For the same molecule, the “endogenous downstream AKT phosphorylation, ex vivo treatment” value in [11] is on record as “did not suppress”. The “phospho-p70 S6 kinase” value with MM.1S and MM.1R cells is reported as “decreased”. Moreover, the “phosphorylation of AKT, MDM2, and ERK” value in the data set on MM.1S and MM.1R cells is recorded as “significantly decreased”. Moreover, the plasma half-life entry in data set [12] is “does not have a measurable plasma half-life”. Besides, the “t1/2 of active SF1126 hydrolysis product” value in [13] fell in the range of 1.1 to 1.5 h.
